A short description of experiment [1]: Compound was evaluated for the expression of luciferase activity in BAF3/TPO-Rluc cell line. The class given is functional, cell-based. The following applies: Homo sapiens, BAF-3/TPO-Rluc. In a few lines: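 BAF3/TPO-Rluc cells at (1 × 10⁵)/mL, starved of IL-3 overnight, in growth medium with 0.5% v/v FBS and 30 µM ZnCl₂. Incubated with compound (0.32% DMSO final) or rhuTPO for 3 h at 37 °C, 5% CO₂. Luciferase activity read on a luminometer; each point is the mean of triplicate assays.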

The species entered for a further experiment is Homo sapiens. The experiment in a line: Thrombopoietin efficacy in human bone marrow cultures was reported. The class given is functional.

pEC50: −log10 of the molar value.

A word on the pEC50: it is −log10 of the EC50, conventionally taken in molar units. Read a high pEC50 as a low EC50. With `O=C(O)c1ccc(N/C(S)=N/N=C/c2cc(Cl)cc(Cl)c2O)cc1`, the pEC50 in experiment [1] was 6.46. Also, the TPO(max) in the experiment filed under Homo sapiens was 30%.

`Cc1ccc(-c2cccc(/C=N/N=C(\S)Nc3cccc(C(=O)O)c3)c2O)cc1C` showed a TPO(max) in the experiment filed under Homo sapiens of 90%.

`Cc1ccc(-n2[nH]c(C)c(/N=N/c3c(O)cc(S(=O)(=O)O)c4ccccc34)c2=O)cc1C` gave a pEC50 in experiment [1] of 7.40. The TPO(max) in the experiment listed under Homo sapiens stood at 100%.

`O=C(O)c1ccc(N/C(S)=N/N=C/c2cccc(-c3cccc(C(F)(F)F)c3)c2O)cc1`: in the experiment listed under Homo sapiens, the TPO(max) stood at 100%.

Take `Cc1cc(Cl)ccc1/N=C(\S)N/N=C/c1cc(Cl)cc(Cl)c1O`: the pEC50 in experiment [1] was 5.25. In the experiment listed under Homo sapiens, the TPO(max) came to 30%.

For the compound `O=S(=O)(O)c1ccc(N/C(S)=N/N=C/c2cc(Cl)cc(Cl)c2O)cc1`, the pEC50 in experiment [1] is 6.59. The compound further showed a TPO(max) in the experiment filed under Homo sapiens of 29%.

The values above are taken from ChEMBL document CHEMBL1135970, “Identification of a pharmacophore for thrombopoietic activity of small, non-peptidyl molecules. 1. Discovery and optimization of salicylaldehyde thiosemicarbazone thrombopoietin mimics” (J Med Chem, 2002).
